Tests used:
A549 [1] = experiment: Cell cycle arrest in human A549 cells assessed as accumulation at S phase at 25 uM after 72 hrs by propidium iodide staining based flow cytometry (reference value: 42.46%); assay type: functional
A549 [2] = experiment: Induction of apoptosis in human A549 cells assessed as early apoptotic cells at 5 uM after 72 hrs by annexinV-APC/7-AAD staining based flow cytometry (reference value: 5.7%); assay type: functional
A549 [3] = experiment: Induction of apoptosis in human A549 cells assessed as late apoptotic cells at 1 uM after 72 hrs by annexinV-APC/7-AAD staining based flow cytometry (reference value: 1.81%); assay type: functional
A549 [4] = experiment: Cell cycle arrest in human A549 cells assessed as accumulation at G1 phase at 5 uM after 72 hrs by propidium iodide staining based flow cytometry (reference value: 53.66%); assay type: functional
A549 [5] = experiment: Induction of apoptosis in human A549 cells after 3 days by annexinV-APC/7-AAD staining based flow cytometry; assay type: functional, cell-based
A549 [6] = experiment: Induction of apoptosis in human A549 cells assessed as viable cells at 25 uM after 72 hrs by annexinV-APC/7-AAD staining based flow cytometry (reference value: 92.08%); assay type: functional; conditions: A549, 72 h, read-out: Activity
A549 [7] = experiment: Cell cycle arrest in human A549 cells assessed as accumulation at G2 phase at 25 uM after 72 hrs by propidium iodide staining based flow cytometry (reference value: 3.88%); assay type: functional
[8] = target: T1, Prostaglandin G/H synthase 2 (Rattus norvegicus, UniProt P35355); experiment: Inhibition of COX2 in rat abdominal macrophages assessed as PGE2 production pretreated for 30 mins followed by addition of 10 uM arachidonic acid as substrate for 20 mins by EIA
T1 sequence (P35355 whole entry): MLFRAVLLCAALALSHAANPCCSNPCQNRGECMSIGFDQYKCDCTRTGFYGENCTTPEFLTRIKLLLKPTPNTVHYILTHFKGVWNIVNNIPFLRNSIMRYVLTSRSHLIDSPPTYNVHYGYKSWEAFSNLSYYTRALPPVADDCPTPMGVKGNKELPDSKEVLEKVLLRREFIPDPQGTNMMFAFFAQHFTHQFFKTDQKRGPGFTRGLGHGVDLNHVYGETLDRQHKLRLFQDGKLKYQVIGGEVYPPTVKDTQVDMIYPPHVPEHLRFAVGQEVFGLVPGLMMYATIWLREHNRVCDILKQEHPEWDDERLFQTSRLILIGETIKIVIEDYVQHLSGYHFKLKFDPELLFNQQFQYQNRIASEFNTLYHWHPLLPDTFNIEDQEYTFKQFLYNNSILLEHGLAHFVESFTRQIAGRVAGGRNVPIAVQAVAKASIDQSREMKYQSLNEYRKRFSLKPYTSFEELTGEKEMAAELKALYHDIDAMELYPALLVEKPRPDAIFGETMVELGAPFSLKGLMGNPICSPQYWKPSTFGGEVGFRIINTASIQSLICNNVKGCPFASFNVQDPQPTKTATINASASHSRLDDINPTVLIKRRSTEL

A549 [9] = experiment: Cell cycle arrest in human A549 cells assessed as accumulation at G2 phase after 72 hrs by propidium iodide staining based flow cytometry; assay type: functional
A549 [10] = experiment: Induction of apoptosis in human A549 cells assessed as early apoptotic cells at 25 uM after 72 hrs by annexinV-APC/7-AAD staining based flow cytometry (reference value: 5.7%); assay type: functional
A549 [11] = experiment: Induction of apoptosis in human A549 cells assessed as early apoptotic cells at 1 uM after 72 hrs by annexinV-APC/7-AAD staining based flow cytometry (reference value: 5.7%); assay type: functional
A549 [12] = experiment: Induction of apoptosis in human A549 cells assessed as necrotic cells at 25 uM after 72 hrs by annexinV-APC/7-AAD staining based flow cytometry (Rvb =0.41%); assay type: functional
A549 [13] = experiment: Cell cycle arrest in human A549 cells assessed as accumulation at S phase at 5 uM after 72 hrs by propidium iodide staining based flow cytometry (reference value: 42.46%); assay type: functional
[14] = target: T2, Prostaglandin G/H synthase 1 (Bos taurus, UniProt O62664); experiment: Inhibition of COX1 in calf endotheliocyte assessed as 6keto-PGF1alpha production pretreated for 20 mins followed by addition of 10 uM arachidonic acid as substrate for 20 mins by radioimmuno assay
T2 sequence (O62664 whole entry): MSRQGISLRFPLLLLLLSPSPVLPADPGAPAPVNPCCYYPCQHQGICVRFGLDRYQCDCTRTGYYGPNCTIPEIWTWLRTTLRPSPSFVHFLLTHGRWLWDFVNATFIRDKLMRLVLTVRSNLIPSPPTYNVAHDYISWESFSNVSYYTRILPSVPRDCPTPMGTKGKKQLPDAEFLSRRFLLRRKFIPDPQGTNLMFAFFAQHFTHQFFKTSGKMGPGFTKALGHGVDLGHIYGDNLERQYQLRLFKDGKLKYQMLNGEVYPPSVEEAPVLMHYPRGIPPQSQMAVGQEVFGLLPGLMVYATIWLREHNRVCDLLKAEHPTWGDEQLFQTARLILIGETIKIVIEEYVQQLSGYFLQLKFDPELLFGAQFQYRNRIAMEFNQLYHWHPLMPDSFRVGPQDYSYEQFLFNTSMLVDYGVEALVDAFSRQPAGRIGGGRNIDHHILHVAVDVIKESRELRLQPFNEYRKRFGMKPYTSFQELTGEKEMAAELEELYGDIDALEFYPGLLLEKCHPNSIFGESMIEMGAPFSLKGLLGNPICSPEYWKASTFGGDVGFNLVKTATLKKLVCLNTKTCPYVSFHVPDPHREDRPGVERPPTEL
In short: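 Endothelial cells from neonatal calf thoracic aorta plated at 1.0×10^6 in DMEM with 10% FBS and grown 24 h at 37 °C in 5% CO₂. Compound or DMSO added for 20 min, then arachidonic acid (10 μM) for another 20 min. 6-keto-PGF1α in the medium quantified by radioimmunoassay. IC50 is the mean of four determinations.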

[15] = Antiproliferative activity against human Caco2 cells after 72 hrs by MTT assay; assay type: functional, cell-based; conditions: Caco-2, 72 h
In short: (§1)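 Cells seeded at 5×10^4/well, grown 24 h at 37 °C in 5% CO₂, then exposed to compounds dissolved in DMSO at a range of concentrations for 72 h. MTT (5 mg/mL in PBS) added for 4 h, then OD read at 570 nm. IC50 taken from dose-response curves, mean ± S.D. of three independent experiments.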

[16] = Antiproliferative activity against mouse B16F10 cells after 72 hrs by MTT assay; assay type: functional, cell-based; conditions: B16-F10, 72 h; in short: as §1
A549 [17] = experiment: Induction of apoptosis in human A549 cells assessed as late apoptotic cells at 25 uM after 72 hrs by annexinV-APC/7-AAD staining based flow cytometry (reference value: 1.81%); assay type: functional
A549 [18] = experiment: Induction of apoptosis in human A549 cells assessed as necrotic cells at 5 uM after 72 hrs by annexinV-APC/7-AAD staining based flow cytometry (reference value: 0.41%); assay type: functional
A549 [19] = experiment: Cell cycle arrest in human A549 cells assessed as accumulation at G1 phase at 25 uM after 72 hrs by propidium iodide staining based flow cytometry (reference value: 53.66%); assay type: functional
A549 [20] = experiment: Induction of apoptosis in human A549 cells assessed as viable cells at 5 uM after 72 hrs by annexinV-APC/7-AAD staining based flow cytometry (Rvb =92.08%); assay type: functional; conditions: A549, 72 h, read-out: Activity

CS(=O)(=O)c1ccc(-c2nc(SCCCOC(=O)/C=C/c3ccc(O)c(O)c3)nn2-c2ccc(F)cc2)cc1
Activity (A549 [1]): 32.19%
Activity (A549 [2]): 23.68%
Activity (A549 [3]): 3.13%
Activity (A549 [4]): 45.34%
Activity (A549 [5]): Dose-dependent effect
viability at 25 µM (A549 [6]): 55.1%
Activity (A549 [7]): 20.53%
IC50 [8]: 0.18 µM
Activity (A549 [9]): Dose-dependent effect
Activity (A549 [10]): 37.2%
Activity (A549 [11]): 9.73%
Activity (A549 [12]): 1.51%
Activity (A549 [13]): 40.9%
IC50 [14]: 12.6 µM
IC50 [15]: 11.2 µM
IC50 [16]: 10.4 µM
Activity (A549 [17]): 6.15%
Activity (A549 [18]): 2.14%
Activity (A549 [19]): 47.29%
viability at 5 µM (A549 [20]): 67.8%

From ChEMBL document CHEMBL3745688, “Discovery of novel hybrids of diaryl-1,2,4-triazoles and caffeic acid as dual inhibitors of cyclooxygenase-2 and 5-lipoxygenase for cancer therapy” (Eur J Med Chem, 2016)
